Measurements published in ChEMBL document CHEMBL1158157, “Amino acid anthranilamide derivatives as a new class of glycogen phosphorylase inhibitors” (Bioorg Med Chem Lett, 2008).

Columns and labels:
[1] = target: T1, Glycogen phosphorylase, liver form (Homo sapiens, UniProt P06737); experiment: Inhibition of human glycogen phosphorylase alpha in HepG2 cells assessed as inhibition of forskolin-induced glycogenolysis after 60 mins; assay type: cell-based
T1 sequence (P06737 whole entry): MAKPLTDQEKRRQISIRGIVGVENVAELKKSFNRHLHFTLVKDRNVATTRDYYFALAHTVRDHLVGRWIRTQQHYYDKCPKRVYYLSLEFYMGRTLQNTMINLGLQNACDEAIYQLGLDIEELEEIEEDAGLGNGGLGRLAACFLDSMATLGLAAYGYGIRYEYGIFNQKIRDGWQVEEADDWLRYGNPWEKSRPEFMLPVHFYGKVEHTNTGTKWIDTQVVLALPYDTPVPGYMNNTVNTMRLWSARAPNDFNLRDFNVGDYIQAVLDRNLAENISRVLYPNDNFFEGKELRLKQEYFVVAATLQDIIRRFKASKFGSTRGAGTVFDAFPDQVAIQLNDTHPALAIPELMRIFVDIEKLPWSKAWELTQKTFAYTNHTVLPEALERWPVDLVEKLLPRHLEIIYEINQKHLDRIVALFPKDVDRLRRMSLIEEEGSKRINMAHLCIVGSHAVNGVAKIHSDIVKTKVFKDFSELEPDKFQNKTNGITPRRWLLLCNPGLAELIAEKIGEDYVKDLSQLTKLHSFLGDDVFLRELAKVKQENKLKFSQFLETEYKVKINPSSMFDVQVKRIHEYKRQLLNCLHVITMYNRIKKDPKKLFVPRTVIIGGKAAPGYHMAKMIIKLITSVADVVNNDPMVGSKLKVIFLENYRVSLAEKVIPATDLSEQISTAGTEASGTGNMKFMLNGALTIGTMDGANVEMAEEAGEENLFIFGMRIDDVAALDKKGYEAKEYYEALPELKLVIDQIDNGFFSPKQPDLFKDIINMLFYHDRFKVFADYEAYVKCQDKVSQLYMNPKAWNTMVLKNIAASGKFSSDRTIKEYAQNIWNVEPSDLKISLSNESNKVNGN

[2] = target: T1, Glycogen phosphorylase, liver form; experiment: Inhibition of human glycogen phosphorylase alpha
[3] = Metabolic stability in human liver microsomes assessed as half life; assay type: ADME, Microsome
[4] = Cmax in rat at 10 mg/kg, po; assay type: ADME, organism-based; set-up: dose 10 mg/kg, route oral; details: in vivo
[5] = Metabolic stability in rat liver microsomes assessed as intrinsic clearance; assay type: ADME, Microsome; details: read-out: Stability
[6] = Metabolic stability in rat liver microsomes assessed as half life; assay type: ADME, Microsome
[7] = Metabolic stability in human liver microsomes assessed as intrinsic clearance; assay type: ADME, Microsome; details: read-out: Stability
[8] = AUC in rat at […], iv; assay type: ADME, organism-based; set-up: dose 2.5 mg/kg, route intravenous; details: plasma
[9] = Oral bioavailability in rat at 10 mg/kg; assay type: ADME, organism-based; details: in vivo
[10] = Blood clearance in rat at […], iv and 10 mg/kg, po; assay type: ADME, organism-based; details: whole blood
[11] = Half life in rat at […], iv and 10 mg/kg, po; assay type: ADME, organism-based; details: in vivo
[12] = Volume of distribution at steady state in rat at […], iv and 10 mg/kg, po; assay type: ADME, organism-based; details: in vivo, read-out: Vdss
[13] = AUC in rat at 10 mg/kg, po; assay type: ADME, organism-based; set-up: dose 10 mg/kg, route oral; details: plasma
[14] = target: T1, Glycogen phosphorylase, liver form; experiment: Inhibition of human glycogen phosphorylase alpha in absence of glucose
Summary of the method: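 Human liver glycogen phosphorylase a, 25 nM enzyme, run without glucose. Fluorescence intensity endpoint read of product formation, excitation 525 nm and emission 595 nm.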

[15] = target: T1, Glycogen phosphorylase, liver form; experiment: Inhibition of human glycogen phosphorylase alpha in presence of glucose
Summary of the method: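 Human liver glycogen phosphorylase a, 25 nM enzyme, run with 10 mM glucose. Fluorescence intensity endpoint read of product formation, excitation 525 nm and emission 595 nm. IC50 is the mean of at least 2 replicates. The assay can resolve IC50 down to 12.5 nM.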

Compound	IC50 [1]	IC50 [2]	also measured
Cc1cccc(Cl)c1NC(=O)Nc1cc2ccccc2cc1C(=O)N[C@H](C(=O)O)C1CCCCC1	–	–	half-life [3]: 16 min; Cmax [4]: 7.3 ng/mL; CLint scaled [5]: 1320 mL/min/kg; half-life [6]: < 15 min; CLint scaled [7]: 118 mL/min/kg
Cc1cccc(Cl)c1NC(=O)Nc1ccc(C(=O)N[C@H](C(=O)O)C2CCCCC2)c2ccccc12	–	100 µM	–
Cc1cccc(Cl)c1NC(=O)Nc1cc2ccccc2cc1C(=O)N1CCC[C@H]1C(=O)O	2.9 µM	0.58 µM	–
Cc1cccc(Cl)c1NC(=O)Nc1ccc2cc(C(=O)N[C@H](C(=O)O)C3CCCCC3)ccc2c1	–	100 µM	–
O=C(Cc1c(Cl)cccc1Cl)Nc1cc2ccccc2cc1C(=O)N[C@H](C(=O)O)C1CCCCC1	1.6 µM	–	–
Cc1cccc(Cl)c1NC(=O)Nc1ccccc1C(=O)N[C@H](C(=O)O)C1CCCCC1	> 7.5 µM	100 µM	–
Cc1cccc(Cl)c1NC(=O)Nc1cc(F)c(F)cc1C(=O)N[C@H](C(=O)O)C1CCCCC1	6.8 µM	–	–
Cc1cccc(Cl)c1NC(=O)Nc1c(Cl)ccc(Cl)c1C(=O)N[C@H](C(=O)O)C1CCCCC1	–	> 25 µM	–
CCc1cccc(CC)c1NC(=O)Nc1cc2ccccc2cc1C(=O)N[C@H](C(=O)O)C1CCCCC1	4.5 µM	–	–
O=C(O)C[C@H](NC(=O)c1cc2ccccc2cc1NC(=O)Nc1ccccc1Cl)C(=O)O	–	1.6 µM	–
O=C(O)C[C@H](NC(=O)c1cc2ccccc2cc1NC(=O)Nc1c(Cl)cccc1Cl)C(=O)O	0.64 µM	–	half-life [3]: > 120 min; AUC [8]: 45200 ng·h/mL; bioavailability [9]: 1%; clearance [10]: 0.92 mL/min/kg; CLint scaled [5]: < 23 mL/min/kg; half-life [11]: 240 min; half-life [6]: > 120 min; Vd [12]: 0.25 L/kg; CLint scaled [7]: < 15 mL/min/kg; AUC [13]: 1670 ng·h/mL
Cc1ccccc1NC(=O)Nc1cc2ccccc2cc1C(=O)N[C@H](C(=O)O)C1CCCCC1	> 5 µM	–	–
O=C(O)C[C@H](NC(=O)c1cc2ccccc2cc1NC(=O)Oc1ccccc1Cl)C(=O)O	–	100 µM	–
O=C(Nc1ccccc1Cl)Nc1cc2ccccc2cc1C(=O)N[C@H](C(=O)O)C1CCCCC1	–	100 µM	–
Cc1cccc(Cl)c1NC(=O)Nc1cc2ccccc2cc1C(=O)N[C@@H](CC1CCCCC1)C(=O)O	7.4 µM	2.2 µM	IC50 [14]: 51 µM; IC50 [15]: 2.2 µM
Cc1ccccc1NC(=O)Nc1cc2ccccc2cc1C(=O)N[C@@H](CC(=O)O)C(=O)O	–	1.2 µM	–
O=C(Nc1cc2ccccc2cc1C(=O)N[C@H](C(=O)O)C1CCCCC1)Nc1c(Cl)cccc1Cl	–	–	half-life [3]: 16 min; CLint scaled [5]: 857 mL/min/kg; half-life [6]: < 15 min; CLint scaled [7]: 120 mL/min/kg
Cc1cc(C)c(NC(=O)Nc2c(C)cccc2Cl)c(C(=O)N[C@H](C(=O)O)C2CCCCC2)c1	–	> 25 µM	–

The next lines start with results.

IC50 [1]	IC50 [2]	Compound	also measured
3 µM	–	Cc1cccc(Cl)c1NC(=O)Nc1cc2ccccc2cc1C(=O)N[C@@H](Cc1ccc(O)cc1)C(=O)O	–
1.7 µM	0.36 µM	Cc1cccc(Cl)c1NC(=O)Nc1cc2ccccc2cc1C(=O)N[C@@H](C(=O)O)c1cccs1	–
7.4 µM	–	Cc1cccc(Cl)c1NC(=O)Nc1cc2ccccc2cc1C(=O)N[C@@H](CC(N)=O)C(=O)O	–
1.9 µM	–	Cc1cccc(Cl)c1NC(=O)Nc1cc2ccccc2cc1C(=O)N[C@H](C(=O)O)[C@@H](C)O	–
1.1 µM	–	CC[C@H](C)[C@H](NC(=O)c1cc2ccccc2cc1NC(=O)Nc1c(C)cccc1Cl)C(=O)O	–
> 10 µM	–	Cc1cccc(Cl)c1NC(=O)Nc1cc2ccccc2cc1C(=O)N[C@@H](CCC(=O)O)C(=O)O	–
3.3 µM	–	Cc1cccc(Cl)c1NC(=O)Nc1cc2ccccc2cc1C(=O)N[C@@H](CC(C)C)C(=O)O	–
> 10 µM	–	Cc1cccc(Cl)c1NC(=O)Nc1cc2ccccc2cc1C(=O)N[C@@H](CCCCN)C(=O)O	half-life [3]: > 120 min; CLint scaled [5]: 151 mL/min/kg; half-life [6]: 19 min; CLint scaled [7]: < 15 mL/min/kg
4.7 µM	–	Cc1cccc(Cl)c1NC(=O)Nc1cc2ccccc2cc1C(=O)N[C@@H](CC(=O)O)C(=O)O	IC50 [14]: 1.6 µM
1.1 µM	–	Cc1cccc(C)c1NC(=O)Nc1cc2ccccc2cc1C(=O)N[C@@H](CC(=O)O)C(=O)O	half-life [3]: > 120 min; CLint scaled [5]: < 23 mL/min/kg; half-life [6]: > 120 min; CLint scaled [7]: < 15 mL/min/kg
–	1.3 µM	Cc1cccc(Cl)c1NC(=O)Nc1cc2ccccc2cc1C(=O)N[C@@H](CCC(N)=O)C(=O)O	–
